The source of these data is ChEMBL document CHEMBL1240431, “Design, synthesis and anti-ulcerogenic effect of some of furo-salicylic acid derivatives on acetic acid-induced ulcerative colitis” (Eur J Med Chem, 2010).

For orientation: LD50 means the dose expected to kill half of the subjects tested. Lower therefore signals a more toxic substance.

The test system of data set [1] is Staphylococcus aureus. Kind of data set: Antibacterial activity agaisnt Staphylococcus aureus MTCC 3160 by agar diffusion method. The data set is classed as functional. The procedure, abridged:
(§1)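 Mueller Hinton agar (pH 7.4) was seeded with 24-h cultures adjusted to 0.5 McFarland. Compounds were prepared as 10 mg/ml stocks in DMF and added to 6 mm wells. DMF served as the negative control. Plates were incubated at 35 °C for 24 h, and the diameter of the growth inhibition zone was read in mm with a caliper.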

Data set [2] has as its system Rattus norvegicus. Kind of data set: Antiulcerogenic activity against acetic acid-induced ulcerative colitis in albino rat assessed as ulcer index at 12.5 mmol/kg, po. The data set is classed as functional. The procedure, abridged:
(§2)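 Male albino rats (190–200 g, n = 5 per group) received drug in DMSO by orogastric cannula daily for 5 days, with the last dose 2 h before colitis. After a 36 h fast and under ether, 4% acetic acid (5 ml/kg) was instilled 8 cm intrarectally. At 24 h, the distal 8 cm colon was scored for wet weight/length, ulcer area (1 mm² grid count), and ulcer index (lesion score 0–4 plus area).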

Data set [3] in a line: Toxicity in po dosed albino rat. The data set is classed as organism-based. The settings on record: in vivo.
Data set [4] deals with Rattus norvegicus. Kind of data set: Antiulcerogenic activity against acetic acid-induced ulcerative colitis in albino rat assessed as ulcer area at 12.5 mmol/kg, po. The data set is classed as functional. Put shortly:
as §2

The test system of data set [5] is Candida albicans. Kind of data set: Antifungal activity agaisnt Candida albicans ATCC 10231 by agar diffusion method. (In general: A growth-free zone around the sample is the usual read-out of agar diffusion tests.)
In data set [6] the test system is Escherichia coli. The data set can be described thus: Antibacterial activity agaisnt Escherichia coli MTCC 8739 by agar diffusion method. The data set is classed as functional. The procedure, abridged:
as §1

For data set [7], the system named is Rattus norvegicus. The data set can be described thus: Antiulcerogenic activity against acetic acid-induced ulcerative colitis in albino rat assessed as ratio of wet weight and length at 12.5 mmol/kg, po. The data set is classed as functional. Put shortly: as §2
Data set [8] has as its system Bacillus subtilis. The data set can be described thus: Antibacterial activity agaisnt Bacillus subtilis MTCC 1456 by agar diffusion method. The data set is classed as functional. Put shortly: as §1

For `COc1c(C(=O)O)c(O)c(S(=O)(=O)Nc2ccc(C)cc2)c2occc12`, the “diameter of the inhibition zone (DIZ)” value in data set [1] is recorded as 8 mm; in data set [5], 10 mm; in data set [6], 12 mm. Also, the Activity in data set [2] worked out at 8.1 no unit. In data set [3], this compound had an LD50 of 396 mg/kg. Besides, the ulcer area in data set [4] came out at 4.7 cm2. The Ratio in data set [7] turned out to be 111.
As for `COc1c(C(=O)O)c(O)c(NS(=O)(=O)c2ccccc2)c2occc12`, in data set [2], the Activity is 7.4 no unit. For the same compound, the “diameter of the inhibition zone (DIZ)” value in data set [8] and in data set [5] was 10 mm throughout. Moreover, the LD50 in data set [3] stood at 400 mg/kg. Besides, in data set [4], the ulcer area was determined as 4.4 cm2. Also, the Ratio in data set [7] is 99.1.
Take `COc1c(C(=O)O)c(O)c(NS(=O)(=O)c2ccc(Cl)cc2)c2occc12`: the Activity in data set [2] is 4.6 no unit. Besides, the “diameter of the inhibition zone (DIZ)” value in data set [8] is listed as 12 mm; in data set [5] it was 8 mm. In data set [3], this compound showed an LD50 of 390 mg/kg. Moreover, in data set [4], the ulcer area was found to be 2.6 cm2. In addition, in data set [7], the Ratio came to 86.4.
`O=C(O)c1cc(/N=N/c2ccc(S(=O)(=O)Nc3ccccn3)cc2)ccc1O` [SULFASALAZINE]: the “diameter of the inhibition zone (DIZ)” value is 30 mm in data set [1], 25 mm in data set [8], 7 mm in data set [5] and 8 mm in data set [6]. Moreover, the Activity in data set [2] worked out at 3.7 no unit. Moreover, in data set [4], the ulcer area amounted to 2.1 cm2. In addition, the Ratio in data set [7] stood at 79.
For the compound `COc1c(C(=O)O)c(O)c(S(=O)(=O)Nc2ccccc2)c2occc12`, the Activity in data set [2] is 8.5 no unit. In addition, the “diameter of the inhibition zone (DIZ)” value came to 12 mm in data set [8] and 15 mm in data set [5]. In addition, the LD50 in data set [3] amounted to 396 mg/kg. The ulcer area in data set [4] is 5.1 cm2. Besides, the Ratio in data set [7] stood at 119.9.
For the compound `COc1ccc(NS(=O)(=O)c2c(O)c(C(=O)O)c(OC)c3ccoc23)cc1`, the Activity in data set [2] was 8.7 no unit. The “diameter of the inhibition zone (DIZ)” value in data set [8] is given as 10 mm; in data set [5], 8 mm. Moreover, the LD50 in data set [3] worked out at 396 mg/kg. The ulcer area in data set [4] was 5.1 cm2. Besides, in data set [7], the Ratio was determined as 120.1.
Regarding `COc1c(C(=O)O)c(O)c(/N=N/c2ccccc2)c2occc12`, the “diameter of the inhibition zone (DIZ)” value was determined as 8 mm in data set [1], 10 mm in data set [8], 18 mm in data set [5] and 10 mm in data set [6]. Further, the Activity in data set [2] is 4.8 no unit. Also, the LD50 in data set [3] is 410 mg/kg. Further, the ulcer area in data set [4] was determined as 2.6 cm2. The Ratio in data set [7] is recorded as 84.5.
On to `COc1c(C(=O)O)c(O)c(/N=N/c2ccc(S(=O)(=O)Nc3ccccn3)cc2)c2occc12`, for which the “diameter of the inhibition zone (DIZ)” value worked out at 10 mm in data set [1], 12 mm in data set [8], 22 mm in data set [5] and 12 mm in data set [6]. The Activity in data set [2] stood at 6.7 no unit. The LD50 in data set [3] was determined as 410 mg/kg. Moreover, the ulcer area in data set [4] stood at 3.9 cm2. The Ratio in data set [7] was found to be 95.2.
Turning to `COc1c(C(=O)O)c(O)c(S(=O)(=O)Cl)c2occc12`, the “diameter of the inhibition zone (DIZ)” value in data set [1] is listed as 8 mm; in data set [8], 8 mm; in data set [5] it was 20 mm; in data set [6], 8 mm. The Activity in data set [2] was found to be 8.1 no unit. This compound also came in with an LD50 in data set [3] of 390 mg/kg. Also, the ulcer area in data set [4] was 4.7 cm2. The Ratio in data set [7] was determined as 112.
In the case of `COc1c(C(=O)O)c(O)c(S(=O)(=O)Nc2ccc(Cl)cc2Cl)c2occc12`, in data set [2], the Activity turned out to be 8.2 no unit. For the same compound, the LD50 in data set [3] is 410 mg/kg. Besides, the ulcer area in data set [4] came to 4.8 cm2. For the same compound, the “diameter of the inhibition zone (DIZ)” value in data set [5] came to 8 mm. Also, the Ratio in data set [7] worked out at 110.
As for `COc1c(C(=O)O)c(O)c(S(=O)(=O)Nc2ccc(Cl)cc2)c2occc12`, the Activity in data set [2] is 8.2 no unit. Also, the LD50 in data set [3] amounted to 410 mg/kg. The ulcer area in data set [4] worked out at 4.8 cm2. The “diameter of the inhibition zone (DIZ)” value in data set [5] and in data set [6] was 12 mm in each case. The Ratio in data set [7] is 112.
As for `COc1c(C(=O)O)c(O)c(S(N)(=O)=O)c2occc12`, the “diameter of the inhibition zone (DIZ)” value in data set [1] was found to be 8 mm; in data set [8] it was 8 mm; in data set [5], 14 mm; in data set [6], 8 mm. In addition, the Activity in data set [2] was determined as 7.4 no unit. Moreover, the LD50 in data set [3] was found to be 400 mg/kg. In addition, in data set [4], the ulcer area was found to be 4.4 cm2. Further, in data set [7], the Ratio is 103.4.
`COc1c(C(=O)O)c(O)c(N)c2occc12`: the “diameter of the inhibition zone (DIZ)” value in data set [1] is recorded as 8 mm; in data set [8], 8 mm; in data set [5] it was 8 mm; in data set [6], 10 mm. Further, the Activity in data set [2] was determined as 5.5 no unit. The median lethal dose (LD50) in data set [3] worked out at 396 mg/kg. For the same compound, in data set [4], the ulcer area came to 3.3 cm2. The Ratio in data set [7] worked out at 90.
With `COc1c(C(=O)O)c(O)c(NS(=O)(=O)c2ccc(C)cc2)c2occc12`, the Activity in data set [2] was 7.6 no unit. Further, the “diameter of the inhibition zone (DIZ)” value in data set [8] is reported as 10 mm; in data set [5], 15 mm. In data set [3], this compound came in with an LD50 of 400 mg/kg. The ulcer area in data set [4] amounted to 4.3 cm2. Further, the Ratio in data set [7] is given as 98.6.
For `C[C@@H]1[C@H](O)[C@@H](C)/C=C/C=C/C=C/C=C/C=C/C=C/C=C/[C@H](O[C@@H]2O[C@H](C)[C@@H](O)[C@H](N)[C@@H]2O)C[C@@H]2O[C@](O)(C[C@@H](O)C[C@@H](O)[C@H](O)CC[C@@H](O)C[C@@H](O)CC(=O)O[C@H]1C)C[C@H](O)[C@H]2C(=O)O` [AMPHOTERICIN B], the “diameter of the inhibition zone (DIZ)” value in data set [5] stood at 20 mm.
Still for that read-out and setting: next, `COc1c(C(=O)O)c(O)cc2occc12`: 8 mm.
